The values below come from ChEMBL document CHEMBL3046508, “Factors affecting the production of Trichoderma harzianum secondary metabolites during the interaction with different plant pathogens” (2009).

The source made the active and inactive calls. The calls are words filed in the database; no cut-off is given here. A value given as a limit tells only on which side of the number the result lay.

Test [1] has as its system Plenodomus lingam. As to the kind of experiment: Antifungal activity against Leptosphaeria maculans isolate UWA P11 assessed as growth inhibition at 0.01 to 200 ug/plug. Format: functional, organism-based. The method in brief: (§1)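 Plugs cut from actively growing colony margins (L. maculans UWA P11 grown on V8 agar; B. cinerea and P. cinnamomi kept on PDA) were placed centrally on one-fifth strength PDA plates. Purified compound dissolved in filter-sterilized EtOAc was applied on top of each plug and the solvent evaporated; a solvent-only control was included. Colony diameter (mm) was measured daily. Three replicates per treatment; experiment run twice.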

In test [2] the test system is Botrytis cinerea. As to the kind of experiment: Antifungal activity against Botryotinia fuckeliana assessed as growth inhibition at 0.01 to 200 ug/plug. In kind it is functional, organism-based. The method in brief: as §1
For test [3], the system named is Phytophthora cinnamomi. As to the kind of experiment: Antifungal activity against Phytophthora cinnamomi assessed as growth inhibition at 0.01 to 200 ug/plug. In kind it is functional, organism-based. The method in brief: as §1
The test system of test [4] is Plenodomus lingam. The experiment in a line: Antifungal activity against Leptosphaeria maculans isolate UWA P11 assessed as growth inhibition at 1 to 100 ug/plug. Format: functional.
The test system of test [5] is Phytophthora cinnamomi. As to the kind of experiment: Antifungal activity against Phytophthora cinnamomi assessed as growth inhibition at 1 to 100 ug/plug. Format: functional.
Test [6] deals with Botrytis cinerea. As to the kind of experiment: Antifungal activity against Botryotinia fuckeliana assessed as growth inhibition at 200 ug/plug. Format: functional. The method in brief: as §1
Test [7] deals with Phytophthora cinnamomi. As to the kind of experiment: Antifungal activity against Phytophthora cinnamomi assessed as growth inhibition at 200 ug/plug. In kind it is functional. The method in brief:
as §1

The subject of test [8] is Plenodomus lingam. The experiment in a line: Antifungal activity against Leptosphaeria maculans isolate UWA P11 assessed as growth inhibition at 200 ug/plug. Format: functional. The method in brief: as §1
The subject of test [9] is Plenodomus lingam. The experiment in a line: Antifungal activity against Leptosphaeria maculans isolate UWA P11 assessed as growth inhibition at 100 ug/plug. In kind it is functional, organism-based. The method, boiled down:
as §1

Test [10] has as its system Phytophthora cinnamomi. As to the kind of experiment: Antifungal activity against Phytophthora cinnamomi assessed as growth inhibition at 100 ug/plug. In kind it is functional, organism-based. The method in brief:
as §1

Test [11] deals with Phytophthora cinnamomi. The experiment in a line: Antifungal activity against Phytophthora cinnamomi assessed as growth inhibition at 1 to 10 ug/plug. In kind it is functional, organism-based. The method in brief:
as §1

The test system of test [12] is Botrytis cinerea. As to the kind of experiment: Antifungal activity against Botryotinia fuckeliana assessed as growth inhibition at 1 to 10 ug/plug. In kind it is functional, organism-based. The method in brief:
as §1

Turning to `Cc1cc(O)c2c(c1)C(=O)c1ccccc1C2=O`, the “growth inhibition (GI)” value in the test with Plenodomus lingam [1], with Botrytis cinerea [2] and with Phytophthora cinnamomi [3] was “inactive” throughout.

`C/C=C/CC(C)C(=O)c1c(O)c(OC)c(OC)[nH]c1=O` (stereo not given) [HARZIANOPYRIDONE]: the “growth inhibition (GI)” value in the test on Plenodomus lingam [4] and in the test on Phytophthora cinnamomi [5] was 100% throughout.

Regarding `C/C=C/C=C/CC1=C(CC(C)O)C(=O)OC1` (stereo not given) [HARZIANOLIDE], the “growth inhibition (GI)” value with Botrytis cinerea [6], in the test with Phytophthora cinnamomi [7] and in the test on Plenodomus lingam [8] was less than 25% in each case.

As for `C/C=C/C=C/CC1=C(CC(C)=O)C(=O)OC1`, the “growth inhibition (GI)” value in the test with Plenodomus lingam [9] and in the test with Phytophthora cinnamomi [10] was “Active” throughout.

`Cc1cc(O)c2c(c1)C(=O)c1cccc(O)c1C2=O`: the “growth inhibition (GI)” value in the test with Plenodomus lingam [1], in the test on Botrytis cinerea [2] and in the test with Phytophthora cinnamomi [3] was “inactive” in each case.

For the compound `C/C=C/C=C/C1=CC2=CC(=O)[C@](C)(OC(=O)[C@H](C)O)C(=O)C2=CO1`, the “growth inhibition (GI)” value in the test on Phytophthora cinnamomi [11] and in the test with Botrytis cinerea [12] was “Active” in each case.
